Data reported in ChEMBL document CHEMBL1817612, “Inhibitory potential of chemical substitutions at bioinspired sites of β-D-galactopyranose on neoglycoprotein/cell surface binding of two classes of medically relevant lectins” (Bioorg Med Chem, 2011).
Active and inactive are the calls of the source. The rule behind the calls is not given here.

Key:
[1] = target: Galectin-3 (Homo sapiens) (UniProt P17931); assay: Inhibition of galectin-3 binding to biotinylated lectin at cell surface of human Jurkat T-cells at 2 mM by fluorometric analysis; format: cell-based
Galectin-3 (Homo sapiens), sequence (P17931 whole entry): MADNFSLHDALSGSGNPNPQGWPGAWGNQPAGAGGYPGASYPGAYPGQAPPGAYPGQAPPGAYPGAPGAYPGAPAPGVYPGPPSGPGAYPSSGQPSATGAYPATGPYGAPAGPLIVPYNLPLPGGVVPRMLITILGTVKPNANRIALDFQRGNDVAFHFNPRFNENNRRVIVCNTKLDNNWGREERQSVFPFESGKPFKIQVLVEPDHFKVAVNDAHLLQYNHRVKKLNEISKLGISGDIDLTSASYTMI
Method in brief: (§1)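 Recombinant biotinylated galectin-3, at a concentration set by titration, was bound to 5 × 10⁴ Jurkat or SW480 cells per assay, with or without compound. Lactose was run in parallel as reference. A fluorescent second-step reagent gave percent positive cells and mean fluorescence intensity by flow cytometry. Negative controls omitted labeled lectin, and non-cognate sugars served as osmolarity controls.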

SW480 = assay: (§2) Cytotoxicity against human SW480 cells assessed as cell viability at 2 mM after 48 hrs by MTT assay; format: cell-based; settings: sw480, 48 h, 2000 µM
Method in brief: (§3)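 SW480 human colon adenocarcinoma cell aliquots were cultured 48 h with no addition (control) or with test compound added to the medium at 1, 2, 5 or 10 mM. Galactose and lactose were run as controls. Growth was read spectrophotometrically with MTT (0.5 mg/ml) and expressed relative to the untreated control. Triplicates were run in three independent series.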

[2] = Cytotoxicity against human SW480 cells assessed as growth inhibition at 5 mM after 48 hrs by MTT assay; format: cell-based; settings: read-out: GI; method in brief: as §3
Viscum album = assay: Ratio IC50 for lactose to compound for Viscum album agglutinin binding to biotinylated neoglycoprotein with p-isothiocyanatophynyl lactoside assessed as lectin-neoglycoprotein complex formation after 1 hr by spectrophotometric analysis
Method in brief: (§4)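 Lactosylated BSA (p-isothiocyanatophenyl lactoside, about 26 sugars per carrier) was adsorbed to wells from PBS overnight at 4 °C. Biotinylated lectin, at a concentration from titration, was incubated 1 h at 37 °C with up to nine compound concentrations. Bound lectin was read spectrophotometrically. Glycocluster concentration was normalized to sugar content, and lactose served as internal reference. Triplicates were run in up to five series.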

[3] = target: Galectin-3 (Homo sapiens) (UniProt P17931); assay: Ratio IC50 for lactose to compound for galectin-3 binding to biotinylated neoglycoprotein with p-isothiocyanatophynyl lactoside assessed as lectin-neoglycoprotein complex formation after 1 hr by spectrophotometric analysis; method in brief: as §4
Jurkat [4] = assay: Inhibition of Viscum album agglutinin binding to biotinylated lectin at cell surface of human Jurkat T-cells at 1 mM by fluorometric analysis; format: cell-based
Method in brief: (§5)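 Biotinylated mistletoe lectin (VAA, purified from dried leaves on lactosylated Sepharose) was bound to 5 × 10⁴ Jurkat cells per assay at 2.5 µg/ml, with or without compound. Staining was detected with a fluorescent second-step reagent by flow cytometry, as percent positive cells and mean fluorescence intensity. Controls were lactose/galactose, non-cognate sugars for osmolarity, and omission of labeled lectin.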

[5] = target: Galectin-8 (Homo sapiens) (UniProt O00214); assay: (§6) Inhibition of galectin-8 binding to biotinylated lectin at cell surface of human SW480 cells at 2 mM by fluorometric analysis; format: cell-based
Method in brief: (§7)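 Biotinylated recombinant galectin-8 (1 µg/ml) or galectin-9 (40 µg/ml) was bound to 5 × 10⁴ SW480 cells per assay, with or without compound at 2 mM. Lactose was run in parallel. Staining via a fluorescent second-step reagent was quantified as percent positive cells and mean fluorescence intensity. Controls were omission of lectin and non-cognate sugars.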

[6] = target: Galectin-9 (Homo sapiens) (UniProt O00182); assay: Inhibition of galectin-9 binding to biotinylated lectin at cell surface of human SW480 cells at 2 mM by fluorometric analysis; format: cell-based; method in brief: as §7
Galectin-9 (Homo sapiens), sequence (O00182 whole entry): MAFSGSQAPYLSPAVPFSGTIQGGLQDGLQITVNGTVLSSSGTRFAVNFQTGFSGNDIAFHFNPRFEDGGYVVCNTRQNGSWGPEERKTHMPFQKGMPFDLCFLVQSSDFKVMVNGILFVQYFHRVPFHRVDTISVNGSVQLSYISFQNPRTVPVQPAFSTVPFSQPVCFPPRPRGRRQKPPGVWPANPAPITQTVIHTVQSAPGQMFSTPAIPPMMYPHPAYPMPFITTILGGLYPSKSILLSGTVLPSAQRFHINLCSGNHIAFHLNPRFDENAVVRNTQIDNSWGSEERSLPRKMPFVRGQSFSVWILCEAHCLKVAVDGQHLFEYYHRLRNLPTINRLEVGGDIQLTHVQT

[7] = target: Galectin-3 (Homo sapiens) (UniProt P17931); assay: Inhibition of galectin-3 binding to biotinylated lectin at cell surface of human Jurkat T-cells at 100 uM by fluorometric analysis; format: cell-based; method in brief: as §1
[8] = target: Galectin-3 (Homo sapiens) (UniProt P17931); assay: Inhibition of galectin-3 binding to biotinylated lectin at cell surface of human SW480 cells at 100 uM by fluorometric analysis; format: cell-based; method in brief: as §1
[9] = target: Galectin-9 (Homo sapiens) (UniProt O00182); assay: Ratio IC50 for lactose to compound for galectin-9 binding to biotinylated neoglycoprotein with p-isothiocyanatophynyl lactoside assessed as lectin-neoglycoprotein complex formation after 1 hr by spectrophotometrically relative to lactose; method in brief: as §4
[10] = target: T1, Galectin-8 (Homo sapiens) (UniProt O00214); assay: Ratio IC50 for lactose to compound for galectin-8 binding to biotinylated neoglycoprotein with p-isothiocyanatophynyl lactoside assessed as lectin-neoglycoprotein complex formation after 1 hr by spectrophotometric analysis; method in brief: as §4
T1 sequence (whole entry): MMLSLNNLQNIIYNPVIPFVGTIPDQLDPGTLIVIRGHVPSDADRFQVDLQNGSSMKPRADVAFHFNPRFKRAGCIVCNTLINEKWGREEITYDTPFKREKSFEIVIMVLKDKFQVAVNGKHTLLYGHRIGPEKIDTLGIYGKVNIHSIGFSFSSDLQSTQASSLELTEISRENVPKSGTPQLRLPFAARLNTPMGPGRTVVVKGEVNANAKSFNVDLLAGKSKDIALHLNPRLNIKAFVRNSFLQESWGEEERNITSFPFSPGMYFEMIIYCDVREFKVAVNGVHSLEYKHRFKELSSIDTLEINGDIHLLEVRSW

Jurkat [11] = assay: Inhibition of Viscum album agglutinin binding to biotinylated lectin at cell surface of human Jurkat T-cells at 2.5 ug/ml by fluorometric analysis; format: cell-based; method in brief: as §5
[12] = target: Galectin-3 (Homo sapiens) (UniProt P17931); assay: Inhibition of galectin-3 binding to biotinylated lectin at cell surface of human Jurkat T-cells at 1 mM by fluorometric analysis relative to lactose; format: cell-based; method in brief: as §1
[13] = target: T1, Galectin-8 (Homo sapiens); assay: as §6; format: cell-based; method in brief: as §7; remark: listed apart in the source
[14] = as §2; format: cell-based; settings: SW480 cells, read-out: GI; method in brief: as §3
[15] = Cytotoxicity against human SW480 cells assessed as growth inhibition at 1 mM after 48 hrs by MTT assay; format: cell-based; settings: read-out: GI; method in brief: as §3
[16] = target: Galectin-3 (Homo sapiens) (UniProt P17931); assay: Inhibition of galectin-3 binding to biotinylated lectin at cell surface of human Jurkat T-cells at 15 uM by fluorometric analysis; format: cell-based; method in brief: as §1
[17] = target: Galectin-3 (Homo sapiens) (UniProt P17931); assay: Inhibition of galectin-3 binding to biotinylated lectin at cell surface of human SW480 cells at 15 uM by fluorometric analysis; format: cell-based; method in brief: as §1
[18] = target: Galectin-1 (Homo sapiens) (UniProt P09382); assay: Ratio IC50 for lactose to compound for galectin-1 binding to biotinylated neoglycoprotein with p-isothiocyanatophynyl lactoside assessed as lectin-neoglycoprotein complex formation after 1 hr by spectrophotometric analysis; method in brief: as §4
Galectin-1 (Homo sapiens), sequence (P09382 whole entry): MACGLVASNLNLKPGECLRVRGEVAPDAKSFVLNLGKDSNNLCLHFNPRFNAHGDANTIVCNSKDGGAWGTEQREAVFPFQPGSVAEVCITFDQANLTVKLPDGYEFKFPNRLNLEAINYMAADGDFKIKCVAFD

Compound: C=C(C[C@@H]1O[C@H](CO)[C@H](O)[C@H](O)[C@H]1O)c1cccc([N+](=O)[O-])c1
- inhibition [1]: inactive

Compound: C/C=C/[C@@H]1O[C@H](CO)[C@H](O)[C@H](O)[C@H]1O
- Activity (SW480): Non-toxic
- inhibition at 48 h, 5000 µM [2]: 50%

Compound: Cc1nc(NC(=O)Cc2ccccc2)sc1[C@@H]1O[C@H](CO)[C@H](O)[C@H](O)[C@H]1O
- Ratio IC50 (Viscum album): 1.3
- Ratio IC50 [3]: 1.1
- inhibition (Jurkat [4]): Active

Compound: LACTOSE, ANHYDROUS
- inhibition [1]: inactive
- inhibition [5]: Active
- inhibition [6]: Active
- inhibition [7]: Active
- inhibition [8]: Active

Compound: O=S(=O)(O)OCc1cn([C@H]2[C@@H](O)[C@@H](CO)O[C@@H](Sc3nc4ccccc4s3)[C@@H]2O)nn1
- Ratio IC50 [9]: 1.4

Compound: Cc1nc(NC(=O)c2ccccc2)sc1[C@@H]1O[C@H](CO)[C@H](O)[C@H](O)[C@H]1O
- Ratio IC50 (Viscum album): 1.2
- Ratio IC50 [3]: 1.3
- inhibition (Jurkat [4]): Active

Compound: O=C(NCc1cn([C@@H]2O[C@H](CO)[C@H](O[C@@H]3O[C@H](CO)[C@H](O)[C@H](O)[C@H]3O)[C@H](O)[C@H]2O)nn1)c1cc(C(=O)NCc2cn([C@@H]3O[C@H](CO)[C@H](O[C@@H]4O[C@H](CO)[C@H](O)[C@H](O)[C@H]4O)[C@H](O)[C@H]3O)nn2)cc(C(=O)NCc2cn([C@@H]3O[C@H](CO)[C@H](O[C@@H]4O[C@H](CO)[C@H](O)[C@H](O)[C@H]4O)[C@H](O)[C@H]3O)nn2)c1
- Ratio IC50 (Viscum album): 6.2
- Ratio IC50 [3]: 8.4
- Ratio IC50 [10]: 6.9
- Ratio IC50 [9]: 7.7
- inhibition (Jurkat [11]): Active
- fold change (FC) [12]: 7
- inhibition [13]: Active
- inhibition [6]: Active
- inhibition at 48 h, 2000 µM [14]: 58%
- inhibition at 48 h, 1000 µM [15]: 75%
- inhibition [16]: Active
- inhibition [17]: Active

Compound: COc1ccc(C(=O)Nc2nc(C)c([C@@H]3O[C@H](CO)[C@H](O)[C@H](O)[C@H]3O)s2)cc1
- Activity (SW480): Non-toxic
- inhibition at 48 h, 5000 µM [2]: 50%

Compound: C#CCO[C@H]1[C@@H](O)[C@@H](CO)O[C@@H](Sc2ccccc2C(=O)OC)[C@@H]1O
- Ratio IC50 [3]: 1.8
- inhibition at 48 h, 1000 µM [15]: 10%

Compound: OC[C@@H]1O[C@H](C/C=C/c2cccc(/C=C/C[C@@H]3O[C@H](CO)[C@H](O)[C@H](O)[C@H]3O)c2)[C@@H](O)[C@H](O)[C@@H]1O
- Ratio IC50 (Viscum album): 1.9

Compound: O=C(CCSCCC(F)(F)C(F)(F)C(F)(F)C(F)(F)C(F)(F)C(F)(F)C(F)(F)C(F)(F)F)NC(CO[C@@H]1O[C@H](CO)[C@H](O)[C@H](O)[C@H]1O)(CO[C@@H]1O[C@H](CO)[C@H](O)[C@H](O)[C@H]1O)CO[C@@H]1O[C@H](CO)[C@H](O)[C@H](O)[C@H]1O
- Ratio IC50 (Viscum album): 2.2
- Ratio IC50 [18]: 1.8
- Ratio IC50 [3]: 6.2
- Ratio IC50 [10]: 4.6
- Ratio IC50 [9]: 5.1
- inhibition (Jurkat [11]): Active
- fold change (FC) [12]: 7
- inhibition [13]: Active
- inhibition [6]: Active

Compound: CC(C)(C)C(=O)c1cc(CO[C@@H]2O[C@H](CO)[C@H](O[C@@H]3O[C@H](CO)[C@H](O)[C@H](O)[C@H]3O)[C@H](O)[C@H]2O)on1
- Ratio IC50 [3]: 1.6
- Ratio IC50 [10]: 2.2
- Ratio IC50 [9]: 1.7
- inhibition [13]: Active
- inhibition [6]: Active

Compound: Cc1nc(NS(=O)(=O)c2ccc3ccccc3c2)sc1[C@@H]1O[C@H](CO)[C@H](O)[C@H](O)[C@H]1O
- Activity (SW480): Non-toxic
- inhibition at 48 h, 5000 µM [2]: 50%

Compound: O=C(O)c1cn([C@H]2[C@@H](O)[C@@H](CO)O[C@@H](Sc3nc4ccccc4s3)[C@@H]2O)nn1
- Ratio IC50 [3]: 1.4
- inhibition at 48 h, 2000 µM [14]: 40%
- inhibition at 48 h, 1000 µM [15]: 70%
